# Results: ChEMBL document CHEMBL4334481, “First Nondiscriminating Translocator Protein Ligands Produced from a Carbazole Scaffold” (J Med Chem, 2019)
# The source made the active and inactive calls. No cut-off for these calls is given here.
# Assays:
# Translocator protein [1] = target: T1, Translocator protein (Homo sapiens, UniProt P30536); assay: Displacement of [3H]PK11195 from wild-type human TSPO expressed in HEK293 cell membranes after 90 mins by scintillation counting method
# Translocator protein [2] = target: T1, Translocator protein; assay: Binding affinity to wild-type human TSPO expressed in HEK293 cells assessed as inhibition of cell viability at 100 uM incubated for 48 hrs by CellTiter Blue assay relative to control; format: cell-based
# How it was run: (§1)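 Stably transfected WT or A147T TSPO HEK293 cells, 8.75 x 10^3/well on poly-L-lysine (100 µg/mL) plates for 24 h, then 100 µM ligand for 48 h. CellTiter Blue (resazurin) added for 4 h at 37 °C; fluorescence 530 ex/590 em; normalised to vehicle-treated cells; three independent experiments; two-way ANOVA with Dunnett's test.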
# Homo sapiens [3] = organism: Homo sapiens; assay: Selectivity ratio of ki for human TSPO A147T mutant expressed in HEK293 cell membranes to ki for human TSPO expressed in HEK293 cell membranes; format: cell-based
# How it was run: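 Membranes from stably transfected HEK293 cells (PBS/0.04% EDTA detachment, homogenised in Tris-HCl, washed by 48000 g spins), 20 µg protein/well for WT or 10 µg/well for A147T, incubated with 10 nM [3H]PK 11195 and competitor at log-spaced 3.1 nM–10 µM, 90 min, 4 °C.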
# [4] = test system: Translocator protein (Homo sapiens), P30536 [UNDEFINED MUTATION]; assay: Binding affinity to human TSPO A147T mutant expressed in HEK293 cells assessed as inhibition of cell proliferation at 100 uM incubated for 48 hrs by Brdu incorporation-based ELISA relative to control
# Chain of Translocator protein (Homo sapiens), P30536 [UNDEFINED MUTATION] (P30536 whole entry, looked up, stated change not applied): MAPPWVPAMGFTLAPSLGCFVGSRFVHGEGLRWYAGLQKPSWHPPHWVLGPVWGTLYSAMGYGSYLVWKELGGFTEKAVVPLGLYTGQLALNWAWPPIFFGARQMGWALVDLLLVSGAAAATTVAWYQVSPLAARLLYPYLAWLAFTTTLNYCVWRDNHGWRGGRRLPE
# How it was run: (§2)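 Stably transfected WT or A147T TSPO HEK293 cells, 8.75 x 10^3/well on poly-L-lysine-coated plates for 24 h, then 100 µM ligand for 48 h. BrdU added 4 h at 37 °C, BrdU incorporation ELISA stopped with 1 M sulfuric acid, absorbance 450 nm; normalised to vehicle-treated controls; n ≥ 3; two-way ANOVA with Dunnett's test.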
# [5] = test system: Translocator protein (Homo sapiens), P30536 [UNDEFINED MUTATION]; assay: Binding affinity to human TSPO A147T mutant expressed in HEK293 cells assessed as inhibition of cell viability at 100 uM incubated for 48 hrs by CellTiter Blue assay relative to control; format: cell-based; how it was run: as §1
# Translocator protein [6] = target: T1, Translocator protein; assay: Binding affinity to wild-type human TSPO expressed in HEK293 cells assessed as inhibition of cell proliferation at 100 uM incubated for 48 hrs by Brdu incorporation-based ELISA relative to control; how it was run: as §2
# Homo sapiens [7] = organism: Homo sapiens; assay: Selectivity ratio of ki for human TSPO A147T mutant expressed in HEK293 cells to ki for human TSPO expressed in HEK293 cells; format: cell-based
# Translocator protein [8] = target: T1, Translocator protein; assay: Displacement of [3H]PK11195 from human TSPO A147T mutant expressed in HEK293 cells after 90 mins by scintillation counting method; format: cell-based
# [9] = target: Translocator protein (Rattus norvegicus) (UniProt P16257); assay: Binding affinity to TSPO in rat C6 glioma cells assessed as steroidogenic activity by measuring increase in pregnenolone level after 2 hrs by ELISA; format: cell-based
# Chain of Translocator protein (Rattus norvegicus) (P16257 whole entry, looked up): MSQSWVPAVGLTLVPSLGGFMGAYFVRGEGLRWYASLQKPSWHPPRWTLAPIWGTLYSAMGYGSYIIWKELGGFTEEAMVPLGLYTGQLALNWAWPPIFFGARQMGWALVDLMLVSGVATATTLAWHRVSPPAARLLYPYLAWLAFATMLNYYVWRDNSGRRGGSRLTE
# How it was run: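 C6 glioma cells plated at 1 x 10^5/well, after 24 h washed twice with ELISA buffer (HEPES-NaOH pH 7.4, 0.1% BSA, glucose, salts), then ligand 100 µM for 2 h in buffer containing trilostane 25 µM and SU10603 10 µM; vehicle 0.1% DMSO. Buffer collected, spun 1500 g, pregnenolone quantified by ELISA; n ≥ 3; one-way ANOVA with Dunnett's test.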
# Translocator protein [10] = target: T1, Translocator protein; assay: Displacement of [3H]PK11195 from wild-type human TSPO expressed in HEK293 cells after 90 mins by scintillation counting method; format: cell-based
# [11] = test system: Translocator protein (Homo sapiens), P30536 [UNDEFINED MUTATION]; assay: Positive allosteric modulation of human TSPO A147T mutant expressed in HEK293 cells assessed as potentiation of PK11195-induced reduction in cell proliferation at 100 uM after 48 hrs by Brdu incorporation-based ELISA
# How it was run: (§3)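 WT or A147T TSPO HEK293 cells (8.75 x 10^3/well, poly-L-lysine plates, 24 h) co-treated with 100 µM PK 11195 plus 100 µM ligand for 48 h; proliferation by BrdU ELISA (4 h BrdU labelling, 450 nm read); compared with PK 11195 alone; n ≥ 3; two-way ANOVA with Dunnett's test.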
# Translocator protein [12] = target: T1, Translocator protein; assay: Positive allosteric modulation of wild-type human TSPO expressed in HEK293 cells assessed as potentiation of PK11195-induced reduction in cell proliferation at 100 uM after 48 hrs by Brdu incorporation-based ELISA; how it was run: as §3
# Translocator protein [13] = target: T1, Translocator protein; assay: Potency index, ratio of PK11195 Ki to compound Ki for wild-type human TSPO expressed in HEK293 cell membranes; format: cell-based
# [14] = test system: Translocator protein (Homo sapiens), P30536 [UNDEFINED MUTATION]; assay: Potency index, ratio of PK11195 Ki to compound Ki for human TSPO A147T mutant expressed in HEK293 cell membranes; format: cell-based
# T1 sequence (P30536 whole entry): as the sequence (P30536 whole entry, looked up, stated change not applied) above
smiles,measurement,setting,value
CCN(Cc1cccc(OC)c1)C(=O)Cn1c2ccccc2c2cc(Br)ccc21,Ki,Translocator protein [1],469 nM
same,inhibition,Translocator protein [2],inactive
same,Ratio Ki,Homo sapiens [3],1
same,inhibition,[4],inactive
same,inhibition,[5],inactive
same,inhibition,Translocator protein [6],inactive
O=C(Cn1c2ccccc2c2ccccc21)NCc1ccccc1,Ki,Translocator protein [1],> 10000 nM
COc1cccc(CN(C)C(=O)Cn2c3ccccc3c3cc(-c4cccc(Cl)c4)ccc32)c1,Ki,Translocator protein [1],201 nM
same,Ratio Ki,Homo sapiens [3],3.2
CCN(Cc1ccccc1C(F)(F)F)C(=O)Cn1c2ccccc2c2ccccc21,Ki,Translocator protein [1],> 10000 nM
COc1cccc(CN(C)C(=O)Cn2c3ccccc3c3cc(-c4ccccc4Cl)ccc32)c1,Ki,Translocator protein [1],231 nM
same,inhibition,Translocator protein [2],inactive
same,Ratio Ki,Homo sapiens [3],0.9
same,inhibition,[5],inactive
CCN(Cc1ccncc1)C(=O)Cn1c2ccccc2c2ccccc21,Ki,Translocator protein [1],> 10000 nM
CCN(Cc1ccccc1)C(=O)Cn1c2ccccc2c2ccccc21,Ki,Translocator protein [1],70 nM
same,inhibition,Translocator protein [2],inactive
same,Ratio Ki,Homo sapiens [3],4.5
same,inhibition,[4],inactive
same,inhibition,[5],inactive
same,inhibition,Translocator protein [6],inactive
CCN(Cc1cccc(OC)c1)C(=O)Cn1c2ccccc2c2ccccc21,Ratio Ki,Homo sapiens [7],1.2
same,Ki,Translocator protein [1],96.1 nM
same,inhibition,Translocator protein [2],inactive
same,Ratio Ki,Homo sapiens [3],1
same,inhibition,[4],inactive
same,Ki,Translocator protein [8],277 nM
same,Activity,[9],inactive
same,inhibition,[5],inactive
same,Ki,Translocator protein [10],217 nM
same,inhibition,Translocator protein [6],inactive
CN(Cc1ccccc1)C(=O)Cn1c2ccccc2c2ccccc21,Ki,Translocator protein [1],53 nM
same,inhibition,Translocator protein [2],inactive
same,Ratio Ki,Homo sapiens [3],2.5
same,inhibition,[4],inactive
same,inhibition,[5],inactive
same,inhibition,Translocator protein [6],inactive
CCN(Cc1ccc(C(F)(F)F)cc1)C(=O)Cn1c2ccccc2c2ccccc21,Ki,Translocator protein [1],> 10000 nM
CCN(Cc1ccccn1)C(=O)Cn1c2ccccc2c2ccccc21,Ki,Translocator protein [1],> 10000 nM
CCN(Cc1ccc(NC(C)=O)cc1)C(=O)Cn1c2ccccc2c2ccccc21,Ki,Translocator protein [1],> 10000 nM
COc1cccc(CN(C)C(=O)Cn2c3ccccc3c3cc(-c4ccc(Cl)cc4)ccc32)c1,Ki,Translocator protein [1],3550 nM
same,Ratio Ki,Homo sapiens [3],0.5
CCN(Cc1cccc(OC)c1)C(=O)Cn1c2ccccc2c2cc(-c3ccccc3)ccc21,Ki,Translocator protein [1],385 nM
same,inhibition,Translocator protein [2],inactive
same,Ratio Ki,Homo sapiens [3],1.1
same,inhibition,[4],Active
same,inhibition,[5],inactive
same,inhibition,Translocator protein [6],inactive
CC[C@@H](C)N(C)C(=O)c1cc2ccccc2c(-c2ccccc2Cl)n1,inhibition,Translocator protein [2],65%
same,inhibition,[4],81%
same,Activity,[9],Active
same,inhibition,[5],68%
same,inhibition,Translocator protein [6],83%
CCN(Cc1cccnc1)C(=O)Cn1c2ccccc2c2ccccc21,Ki,Translocator protein [1],> 10000 nM
CCN(Cc1cccc(C(F)(F)F)c1)C(=O)Cn1c2ccccc2c2ccccc21,Ki,Translocator protein [1],> 10000 nM
CCN(Cc1ccccc1NC(C)=O)C(=O)Cn1c2ccccc2c2ccccc21,Ki,Translocator protein [1],243 nM
same,Ratio Ki,Homo sapiens [3],> 41.2
COc1cccc(CN(C)C(=O)Cn2c3ccccc3c3cc(-c4ccccc4)ccc32)c1,Ki,Translocator protein [1],231 nM
same,inhibition,Translocator protein [2],inactive
same,Ratio Ki,Homo sapiens [3],0.9
same,inhibition,[4],inactive
same,Activity,[11],Active
same,inhibition,[5],inactive
same,Activity,Translocator protein [12],Active
same,inhibition,Translocator protein [6],inactive
CCN(Cc1cccc(OC)c1)C(=O)Cn1c2ccccc2c2cc(-c3ccc(OC)cc3)ccc21,Ki,Translocator protein [1],447 nM
same,Ratio Ki,Homo sapiens [3],0.8
CCN(Cc1cccc(F)c1)C(=O)Cn1c2ccccc2c2ccccc21,Ki,Translocator protein [1],563 nM
same,Ratio Ki,Homo sapiens [3],> 17.8
CCN(Cc1ccccc1OC)C(=O)Cn1c2ccccc2c2ccccc21,Ki,Translocator protein [1],1530 nM
same,Ratio Ki,Homo sapiens [3],1
CCN(CC)C(=O)Cn1c2ccccc2c2ccccc21,Ratio Ki,Homo sapiens [3],5.9
CCN(Cc1ccc(F)cc1)C(=O)Cn1c2ccccc2c2ccccc21,Ki,Translocator protein [1],694 nM
same,Ratio Ki,Homo sapiens [3],> 14.4
CCN(Cc1ccccc1F)C(=O)Cn1c2ccccc2c2ccccc21,Ki,Translocator protein [1],184 nM
same,Ratio Ki,Homo sapiens [3],17
COc1ccc(-c2ccc3c(c2)c2ccccc2n3CC(=O)N(C)Cc2cccc(OC)c2)cc1,Ratio Ki,Homo sapiens [7],7.3
same,Ki,Translocator protein [1],6.6 nM
same,inhibition,Translocator protein [2],inactive
same,Ratio Ki,Homo sapiens [3],3.8
same,inhibition,[4],inactive
same,Ki,Translocator protein [8],23.2 nM
same,Activity,[9],inactive
same,Ratio Ki,Translocator protein [13],3.4
same,inhibition,[5],inactive
same,Ki,Translocator protein [10],3.2 nM
same,inhibition,Translocator protein [6],inactive
same,Ratio Ki,[14],1.1
COc1cccc(CN(C)C(=O)Cn2c3ccccc3c3cc(Br)ccc32)c1,Ki,Translocator protein [1],> 10000 nM
CN(C)C(=O)Cn1c2ccccc2c2ccccc21,Ki,Translocator protein [1],> 10000 nM
CCN(Cc1ccc(OC)cc1)C(=O)Cn1c2ccccc2c2ccccc21,Ki,Translocator protein [1],4740 nM
same,Ratio Ki,Homo sapiens [3],> 2.1
CCN(Cc1cccc(NC(C)=O)c1)C(=O)Cn1c2ccccc2c2ccccc21,Ki,Translocator protein [1],> 10000 nM
